The values below come from ChEMBL document CHEMBL1127053, “3,4-Dimethyl-4-(3-hydroxyphenyl)piperidines: opioid antagonists with potent anorectant activity” (J Med Chem, 1993).

In assay [1] the target is Delta-type opioid receptor (Rattus norvegicus, UniProt P33533). The experiment in a line: Binding affinity towards delta-opioid receptor by displacement of [3H]DADL in rat brain homogenates. In kind it is tissue-based. The essentials:
(§1)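 Radioligand displacement. Kappa: [3H]EKC, guinea pig cortex, with fentanyl and DADL added to block mu/delta binding. Delta: [3H]DADL, rat brain homogenate.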

For assay [2], the system named is Rattus norvegicus. Briefly: Tested for concentration required to reduce the food consumption by 20 % subcutaneously. Type of assay: functional. The essentials: (§2)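 Obese Zucker rats, 3-4 months old, trained to eat only 8 am-4 pm. Groups of 4 (2 male, 2 female), with one saline control group daily. Compound in saline with 10% DMSO, given sc on 3 consecutive days, typical doses 5.0-0.08 mg/kg (0.02-20 in some cases). Intake measured over the first 4 h. ED20 from regression of the linear portion of the dose-response curve.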

The target in assay [3] is Kappa-type opioid receptor (Cavia porcellus, UniProt P41144). Briefly: Binding affinity towards kappa opioid receptor by displacement of [3H]EKC in guinea pig cortical tissue. The essentials:
as §1
On the technique in general: Loss of bound radioactivity is the signal in a displacement assay; it reports binding, not function.

Assay [4] deals with Rattus norvegicus. Briefly: Tested for concentration required to reduce the food consumption by 20 % subcutaneously; effect on feeding was minimal and not dose related. Type of assay: functional. As to conditions: sc. The essentials:
as §2

For assay [5], the target named is Kappa-type opioid receptor (Rattus norvegicus) (UniProt P34975). Briefly: Antagonism of bremazocine induced kappa receptor diuresis in rats at a concentration of 0.08 mg/kg subcutaneously. Type of assay: functional, organism-based. Further details: dose 0.08 mg/kg. In outline: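 Male Long-Evans hooded rats (350-500 g), reused no more than twice weekly. Bremazocine 0.08 mg/kg sc, test antagonist sc on the opposite side without delay. Rats housed in metabolism cages; urine volume recorded at 2 and 5 h. 3 rats/dose, doses varied 2-fold. AD50 = dose reducing cumulative 5-h induced urination by 50%.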
Sequence of Kappa-type opioid receptor (Rattus norvegicus) (P34975 whole entry): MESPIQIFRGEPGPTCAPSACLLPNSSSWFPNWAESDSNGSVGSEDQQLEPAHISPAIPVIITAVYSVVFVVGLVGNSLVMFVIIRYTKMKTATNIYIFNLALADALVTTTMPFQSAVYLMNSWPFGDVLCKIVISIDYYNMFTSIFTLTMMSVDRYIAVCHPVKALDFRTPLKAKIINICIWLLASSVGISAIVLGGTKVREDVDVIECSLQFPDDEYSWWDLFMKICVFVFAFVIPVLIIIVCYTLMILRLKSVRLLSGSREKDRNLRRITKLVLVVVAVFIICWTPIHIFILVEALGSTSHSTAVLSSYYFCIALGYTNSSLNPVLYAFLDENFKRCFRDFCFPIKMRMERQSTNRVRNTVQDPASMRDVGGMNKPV

Assay [6] addresses Mu-type opioid receptor (Mus musculus) (UniProt P42866). The experiment in a line: Antagonistic activity towards morphine induced mu-opioid receptor by mouse writhing assay at 1.25 mg/kg subcutaneously. In kind it is functional, organism-based. Further details: dose 1.25 mg/kg. The essentials:
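Mouse acetic acid writhing: 0.6% acetic acid ip, writhes counted for 10 min starting 5 min after injection. Agonist (morphine 1.25 mg/kg or U50,488 2.5 mg/kg) and antagonist given sc 20 min before acid. 5 mice/point, ≥5 doses varied 2-fold, each mouse used once. AD50 = antagonist dose reducing agonist-induced writhing inhibition to 50%.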

In another assay the target is Mu-type opioid receptor (Rattus norvegicus, UniProt P33535). The experiment in a line: Binding affinity towards mu-opioid receptor by the displacement of [3H]Nal in rat brain homogenates. In kind it is tissue-based.
Sequence of Mu-type opioid receptor (P33535 whole entry): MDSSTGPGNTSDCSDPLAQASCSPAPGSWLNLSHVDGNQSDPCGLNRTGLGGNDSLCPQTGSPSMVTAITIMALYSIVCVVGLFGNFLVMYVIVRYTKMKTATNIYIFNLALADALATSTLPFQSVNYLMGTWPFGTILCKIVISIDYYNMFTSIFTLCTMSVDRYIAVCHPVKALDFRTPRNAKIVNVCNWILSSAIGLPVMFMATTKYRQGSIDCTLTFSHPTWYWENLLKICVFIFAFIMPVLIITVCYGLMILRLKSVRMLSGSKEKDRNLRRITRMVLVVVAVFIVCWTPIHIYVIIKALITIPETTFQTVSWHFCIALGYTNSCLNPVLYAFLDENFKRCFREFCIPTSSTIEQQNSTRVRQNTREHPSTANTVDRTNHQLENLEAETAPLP
Assay [7] has as its target Kappa-type opioid receptor (Mus musculus) (UniProt P33534). The experiment in a line: Antagonist activity towards U50 488 induced kappa opioid receptor by mouse writhing assay at 2.5 mg/kg subcutaneously. Type of assay: functional, organism-based. Also noted: dose 2.5 mg/kg. The essentials:
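Mouse acetic acid writhing: 0.6% acetic acid ip, writhes counted for 10 min starting 5 min after injection. 5 mice/point, ≥5 doses varied 2-fold, each mouse used once. AD50 = antagonist dose reducing agonist-induced writhing inhibition to 50%.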
On the technique in general: In writhing tests, fewer writhes than in controls are read as antinociception.

The target of assay [8] is Kappa-type opioid receptor (Cavia porcellus) (UniProt P41144). Briefly: Binding affinity towards kappa-opioid receptor by displacement of [3H]EKC in guinea pig cortical tissue at 100 nM. The essentials: (§3)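 [3H]EKC binding to guinea pig cortical tissue, with fentanyl and DADL present to block mu and delta sites. Percent displacement measured at 10 and 100 nM test compound, run in triplicate.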
Sequence of Kappa-type opioid receptor (Cavia porcellus) (P41144 whole entry): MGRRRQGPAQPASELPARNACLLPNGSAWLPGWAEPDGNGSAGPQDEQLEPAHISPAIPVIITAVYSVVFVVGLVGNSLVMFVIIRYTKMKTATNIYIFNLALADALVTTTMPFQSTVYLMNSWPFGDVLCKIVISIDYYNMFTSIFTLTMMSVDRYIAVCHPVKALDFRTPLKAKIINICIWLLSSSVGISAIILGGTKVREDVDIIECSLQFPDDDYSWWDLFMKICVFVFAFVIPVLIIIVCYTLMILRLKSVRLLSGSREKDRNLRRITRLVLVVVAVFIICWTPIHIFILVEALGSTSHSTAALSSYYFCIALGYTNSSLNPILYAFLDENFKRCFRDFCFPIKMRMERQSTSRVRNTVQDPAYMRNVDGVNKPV

Assay [9] has the same target. The experiment in a line: Binding affinity towards kappa-opioid receptor by displacement of [3H]EKC in guinea pig cortical tissue at 10 nM. The essentials: as §3
The subject of assay [10] is Rattus norvegicus. The experiment in a line: Tested for concentration required to reduce the food consumption by 20 % subcutaneously; The maximum effect achievedwas approximately 20% and not dose related. Type of assay: functional. As to conditions: sc. The essentials:
as §2

Setting [11] is: Rattus norvegicus, sc, read-out: ED50.

Sequence of Kappa-type opioid receptor (Mus musculus) (P33534 whole entry): as the sequence (P34975 whole entry) above, with E11D, A17S, P51S, V308A counted along it
Sequence of Kappa-type opioid receptor (P41144 whole entry): as the sequence (P41144 whole entry) above
Sequence of Mu-type opioid receptor (Mus musculus) (P42866 whole entry): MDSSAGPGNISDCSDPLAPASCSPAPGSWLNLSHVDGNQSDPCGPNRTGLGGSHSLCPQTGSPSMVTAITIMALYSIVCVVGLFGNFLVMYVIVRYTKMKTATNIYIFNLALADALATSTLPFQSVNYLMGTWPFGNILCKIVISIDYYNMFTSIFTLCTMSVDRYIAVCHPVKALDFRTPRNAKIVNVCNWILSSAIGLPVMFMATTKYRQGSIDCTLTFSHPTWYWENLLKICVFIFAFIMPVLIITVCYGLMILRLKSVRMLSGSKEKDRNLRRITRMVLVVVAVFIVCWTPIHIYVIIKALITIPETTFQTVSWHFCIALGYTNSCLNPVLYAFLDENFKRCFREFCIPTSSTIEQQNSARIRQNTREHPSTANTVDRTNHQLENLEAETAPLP
Sequence of Delta-type opioid receptor (P33533 whole entry): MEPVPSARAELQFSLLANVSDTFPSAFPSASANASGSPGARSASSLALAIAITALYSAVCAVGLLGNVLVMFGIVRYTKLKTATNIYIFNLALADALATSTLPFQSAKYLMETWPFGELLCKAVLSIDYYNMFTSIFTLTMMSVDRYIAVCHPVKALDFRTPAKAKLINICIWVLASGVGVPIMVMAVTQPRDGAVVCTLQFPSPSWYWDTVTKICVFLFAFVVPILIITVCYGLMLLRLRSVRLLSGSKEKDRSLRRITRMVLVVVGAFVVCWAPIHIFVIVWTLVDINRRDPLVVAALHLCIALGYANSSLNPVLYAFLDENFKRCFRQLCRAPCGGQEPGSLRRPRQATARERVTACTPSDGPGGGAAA

A word on the Ki: it is a dissociation constant, usually derived from enzyme kinetics or from competition with a known ligand. `C[C@H]1CN(CCCc2cccs2)CC[C@@]1(C)c1cccc(O)c1` (stereo in doubt; 41): the Ki in assay [1] worked out at 10.3 nM. In the assay with Rattus norvegicus [2], this compound registered an ED50 of 0.11 mg/kg.
`C[C@@H]1CN(CC[C@@H](O)C2CCCCC2)CC[C@]1(C)c1cccc(O)c1`: the values for the Ki (in [3]; at Mu-type opioid receptor) were 14.3 nM and 2.2 nM, respectively. Further, the ED50 in the assay on Rattus norvegicus [4] was over 1.25 mg/kg. The values for the AD50 in assay [5], in [6] and in assay [7] were 5.2 mg/kg, 0.52 mg/kg and 0.52 mg/kg, respectively.
As for `C=C1CC[C@@]2(O)[C@H]3Cc4ccc(O)c5c4[C@@]2(CCN3CC2CC2)[C@H]1O5`, the inhibition constant Ki in assay [3] was determined as 2 nM; in [1], 3.4 nM; on Mu-type opioid receptor it was 0.29 nM. For the same compound, the figures for the AD50 in [5], in assay [6] and in [7] were 0.99 mg/kg, 0.02 mg/kg and 0.14 mg/kg, respectively. In the assay with Rattus norvegicus [2] (setting [11]), the ED50 stood at 1.5 mg/kg.
For `CCCCCN1CC[C@@](C)(c2cccc(O)c2)[C@@H](C)C1`, the Displacement in assay [8] came to 78%; in assay [9], 44%. Moreover, the ED50 in the assay with Rattus norvegicus [2] (setting [11]) was 3.8 mg/kg. Besides, the AD50 in assay [7] stood at 0.6 mg/kg.
With `O=C1CC[C@@]2(O)[C@H]3Cc4ccc(O)c5c4[C@@]2(CCN3CC2CC2)[C@H]1O5` [NALTREXONE], the ED50 with Rattus norvegicus [10] was 1.7 mg/kg.
As for `CCCCCCCN1CC[C@@](C)(c2cccc(O)c2)[C@@H](C)C1`, the AD50 is 3.3 mg/kg in [5], 0.21 mg/kg in assay [6] and over 0.64 mg/kg in [7]. Besides, the figures for the Displacement in assay [8] and in assay [9] were 87% and 57%, respectively. Moreover, the ED50 in the assay on Rattus norvegicus [2] (setting [11]) came to 0.4 mg/kg.
In the case of `CC(C)CCN1CC[C@@](C)(c2cccc(O)c2)[C@@H](C)C1`, the values for the Ki (in [3]; at Mu-type opioid receptor) were 70 nM and 32 nM, respectively. The AD50 turned out to be 4.5 mg/kg in assay [5], 0.87 mg/kg in [6] and 0.62 mg/kg in assay [7]. In the assay with Rattus norvegicus [2] (setting [11]), the ED50 is over 20 mg/kg.
In the case of `C[C@H]1CN(CCC2CCCC2)CC[C@@]1(C)c1cccc(O)c1`, the Ki is 7.2 nM in assay [3] and 2.3 nM at Mu-type opioid receptor. Moreover, the values for the AD50 in [5], in assay [6] and in [7] were 0.67 mg/kg, 0.14 mg/kg and 0.22 mg/kg, respectively. Also, the ED50 in the assay with Rattus norvegicus [2] (setting [11]) stood at 0.34 mg/kg.
